In ChEMBL document CHEMBL1770123, “SPF32629A and SPF32629B: enantioselective synthesis, determination of absolute configuration, cytotoxicity and antibacterial evaluation” (Eur J Med Chem, 2011):
In brackets after ≈: the same amount, converted by molar mass.

Key:
Escherichia coli [1] = assay: Antimicrobial activity against Escherichia coli at 500 ug/disc after 24 hrs by disc diffusion method; assay type: functional; settings: read-out: DIZ
Escherichia coli [2] = assay: Antimicrobial activity against Escherichia coli at 1000 ug/disc after 24 hrs by disc diffusion method; assay type: functional; settings: read-out: DIZ
Bacillus subtilis [3] = assay: Antimicrobial activity against Bacillus subtilis at 500 ug/disc after 24 hrs by disc diffusion method; assay type: functional; settings: read-out: DIZ
Bacillus subtilis [4] = assay: Antimicrobial activity against Bacillus subtilis at 1000 ug/disc after 24 hrs by disc diffusion method; assay type: functional; settings: read-out: DIZ
[5] = system: Staphylococcus epidermidis; assay: Antimicrobial activity against Staphylococcus epidermidis at 500 ug/disc after 24 hrs by disc diffusion method; assay type: functional; settings: read-out: DIZ
[6] = system: Staphylococcus epidermidis; assay: Antimicrobial activity against Staphylococcus epidermidis at 1000 ug/disc after 24 hrs by disc diffusion method; assay type: functional; settings: read-out: DIZ
Klebsiella pneumoniae [7] = assay: Antimicrobial activity against Klebsiella pneumoniae at 500 ug/disc after 24 hrs by disc diffusion method; assay type: functional; settings: read-out: DIZ
Klebsiella pneumoniae [8] = assay: Antimicrobial activity against Klebsiella pneumoniae at 1000 ug/disc after 24 hrs by disc diffusion method; assay type: functional; settings: read-out: DIZ
Listeria monocytogenes [9] = assay: Antimicrobial activity against Listeria monocytogenes at 500 ug/disc after 24 hrs by disc diffusion method; assay type: functional; settings: read-out: DIZ
Listeria monocytogenes [10] = assay: Antimicrobial activity against Listeria monocytogenes at 1000 ug/disc after 24 hrs by disc diffusion method; assay type: functional; settings: read-out: DIZ
Salmonella typhimurium [11] = assay: Antimicrobial activity against Salmonella Typhimurium at 500 ug/disc after 24 hrs by disc diffusion method; assay type: functional, Salmonella enterica subsp. enterica serovar Typhimurium; settings: Salmonella enterica, read-out: DIZ
Salmonella typhimurium [12] = assay: Antimicrobial activity against Salmonella Typhimurium at 1000 ug/disc after 24 hrs by disc diffusion method; assay type: functional, Salmonella enterica subsp. enterica serovar Typhimurium; settings: Salmonella enterica, read-out: DIZ
Staphylococcus aureus [13] = assay: Antimicrobial activity against Staphylococcus aureus at 500 ug/disc after 24 hrs by disc diffusion method; assay type: functional; settings: read-out: DIZ
How it was run: (§1)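 Disc diffusion on 2.4% Mueller-Hinton agar inoculated with the strain. Paper discs 6 mm across were loaded with test compound and placed on the agar. Plates were incubated at 37 °C for 24 h. Read-out was the diameter of the inhibition zone in mm.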

Staphylococcus aureus [14] = assay: Antimicrobial activity against Staphylococcus aureus at 1000 ug/disc after 24 hrs by disc diffusion method; assay type: functional; settings: read-out: DIZ
Staphylococcus aureus [15] = assay: Antimicrobial activity against methicillin-resistant Staphylococcus aureus strain 1 TB3G at 500 ug/disc after 24 hrs by disc diffusion method; assay type: functional; settings: read-out: DIZ; how it was run: as §1
Staphylococcus aureus [16] = assay: Antimicrobial activity against methicillin-resistant Staphylococcus aureus strain 1 TB3G at 1000 ug/disc after 24 hrs by disc diffusion method; assay type: functional; settings: read-out: DIZ; how it was run: as §1
Staphylococcus aureus [17] = assay: Antimicrobial activity against methicillin-resistant Staphylococcus aureus strain 2 TB4G at 500 ug/disc after 24 hrs by disc diffusion method; assay type: functional; settings: read-out: DIZ; how it was run: as §1
Staphylococcus aureus [18] = assay: Antimicrobial activity against methicillin-resistant Staphylococcus aureus strain 2 TB4G at 1000 ug/disc after 24 hrs by disc diffusion method; assay type: functional; settings: read-out: DIZ; how it was run: as §1
Staphylococcus aureus [19] = assay: Antimicrobial activity against methicillin-resistant Staphylococcus aureus strain 4 TB5G at 500 ug/disc after 24 hrs by disc diffusion method; assay type: functional; settings: read-out: DIZ; how it was run: as §1
Staphylococcus aureus [20] = assay: Antimicrobial activity against methicillin-resistant Staphylococcus aureus strain 4 TB5G at 1000 ug/disc after 24 hrs by disc diffusion method; assay type: functional; settings: read-out: DIZ; how it was run: as §1
Escherichia coli [21] = assay: Antimicrobial activity against Escherichia coli after 24 hrs by microdilution method; assay type: functional
How it was run: (§2)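 Growth was judged by turbidity, and the MIC was taken as the minimum concentration giving the lowest growth. Amikacin served as reference.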

Bacillus subtilis [22] = assay: Antimicrobial activity against Bacillus subtilis after 24 hrs by microdilution method; assay type: functional; how it was run: as §2
[23] = system: Staphylococcus epidermidis; assay: Antimicrobial activity against Staphylococcus epidermidis after 24 hrs by microdilution method; assay type: functional; how it was run: as §2
Klebsiella pneumoniae [24] = assay: Antimicrobial activity against Klebsiella pneumoniae after 24 hrs by microdilution method; assay type: functional; how it was run: as §2
Listeria monocytogenes [25] = assay: Antimicrobial activity against Listeria monocytogenes after 24 hrs by microdilution method; assay type: functional; how it was run: as §2
Salmonella typhimurium [26] = assay: Antimicrobial activity against Salmonella Typhimurium after 24 hrs by microdilution method; assay type: functional, Salmonella enterica subsp. enterica serovar Typhimurium; settings: Salmonella enterica; how it was run: as §2
Staphylococcus aureus [27] = assay: Antimicrobial activity against Staphylococcus aureus after 24 hrs by microdilution method; assay type: functional; how it was run: as §2
Staphylococcus aureus [28] = assay: Antimicrobial activity against methicillin-resistant Staphylococcus aureus strain 1 TB3G after 24 hrs by microdilution method; assay type: functional
How it was run: (§3)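 Growth was judged by turbidity. The MIC was taken as the lowest concentration giving the lowest growth.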

Staphylococcus aureus [29] = assay: Antimicrobial activity against methicillin-resistant Staphylococcus aureus strain 2 TB4G after 24 hrs by microdilution method; assay type: functional; how it was run: as §3
Staphylococcus aureus [30] = assay: Antimicrobial activity against methicillin-resistant Staphylococcus aureus strain 4 TB5G after 24 hrs by microdilution method; assay type: functional; how it was run: as §3
A549 [31] = assay: Cytotoxicity against human A549 cells assessed as cell death at 1 ug after 48 hrs by MTT assay; assay type: functional
How it was run: (§4)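 A549 cells were grown in DMEM with 2 mmol L-glutamine, 10% FBS, penicillin (50 IU/mL) and streptomycin, at 37 °C and 5% CO2. 1×10^4 cells/well were plated and treated 24 h later with compound diluted in medium for 48 h. Controls were DMSO-matched and untreated wells. MTT 0.4 mg/mL in PBS was added for 4 h in the dark, then DMSO for 4 h. A540 was read and reported as % live cells relative to untreated.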

A549 [32] = assay: Cytotoxicity against human A549 cells assessed as cell death at 2 ug after 48 hrs by MTT assay; assay type: functional; how it was run: as §4
A549 [33] = assay: Cytotoxicity against human A549 cells assessed as cell death at 5 ug after 48 hrs by MTT assay; assay type: functional; how it was run: as §4
A549 [34] = assay: Cytotoxicity against human A549 cells assessed as cell death at 10 ug after 48 hrs by MTT assay; assay type: functional; how it was run: as §4
A549 [35] = assay: Cytotoxicity against human A549 cells assessed as cell death at 25 ug after 48 hrs by MTT assay; assay type: functional; how it was run: as §4
A549 [36] = assay: Cytotoxicity against human A549 cells after 48 hrs by MTT assay; assay type: functional, cell-based; settings: A549, 48 h
How it was run: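 A549 cells were kept in DMEM with 2 mM L-glutamine, 10% FBS, penicillin 50 IU/mL and streptomycin at 37 °C under 5% CO2. 1×10^4 cells per well were treated 24 h after seeding with compounds diluted in medium for 48 h. MTT (0.4 mg/mL in PBS) was added for 4 h in the dark, formazan was dissolved in DMSO for 4 h and absorbance read at 540 nm. Viability was expressed as % of untreated cells, and IC50 was derived.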

Compound | zone of inhibition at 500 µg/disc (Escherichia coli [1]) [mm] | zone of inhibition at 1000 µg/disc (Escherichia coli [2]) [mm] | zone of inhibition at 500 µg/disc (Bacillus subtilis [3]) [mm] | zone of inhibition at 1000 µg/disc (Bacillus subtilis [4]) [mm] | zone of inhibition at 500 µg/disc [5] [mm] | zone of inhibition at 1000 µg/disc [6] [mm] | zone of inhibition at 500 µg/disc (Klebsiella pneumoniae [7]) [mm] | zone of inhibition at 1000 µg/disc (Klebsiella pneumoniae [8]) [mm] | zone of inhibition at 500 µg/disc (Listeria monocytogenes [9]) [mm] | zone of inhibition at 1000 µg/disc (Listeria monocytogenes [10]) [mm] | zone of inhibition at 500 µg/disc (Salmonella typhimurium [11]) [mm] | zone of inhibition at 1000 µg/disc (Salmonella typhimurium [12]) [mm] | zone of inhibition at 500 µg/disc (Staphylococcus aureus [13]) [mm] | zone of inhibition at 1000 µg/disc (Staphylococcus aureus [14]) [mm] | Activity (A549 [31]) [%] | Activity (A549 [32]) [%] | Activity (A549 [33]) [%] | Activity (A549 [34]) [%] | Activity (A549 [35]) [%] | IC50 (A549 [36]) [µM] | other results
CC(C)CC(=O)O[C@H](c1ccccc1)c1cc(O)c(C(=O)O)c(=O)[nH]1 | 10 | 18 | 8 | 15 | 12 | 20 | 9 | 20 | 7 | 15 | 9 | 20 | 11 | 18 | 10.46 | 30.76 | 44.92 | 77.84 | 78.76 | 8 | zone of inhibition at 500 µg/disc (Staphylococcus aureus [15]): 7 mm; zone of inhibition at 1000 µg/disc (Staphylococcus aureus [16]): 13 mm; zone of inhibition at 500 µg/disc (Staphylococcus aureus [17]): 6 mm; zone of inhibition at 1000 µg/disc (Staphylococcus aureus [18]): 10 mm; zone of inhibition at 500 µg/disc (Staphylococcus aureus [19]): 5 mm; zone of inhibition at 1000 µg/disc (Staphylococcus aureus [20]): 11 mm; MIC (Escherichia coli [21]): 50 µg/mL (≈ 145 µM); MIC (Bacillus subtilis [22]): 100 µg/mL (≈ 290 µM); MIC [23]: 25 µg/mL (≈ 72.4 µM); MIC (Klebsiella pneumoniae [24]): > 100 µg/mL; MIC (Listeria monocytogenes [25]): 100 µg/mL (≈ 290 µM); MIC (Salmonella typhimurium [26]): > 100 µg/mL; MIC (Staphylococcus aureus [27]): > 100 µg/mL; MIC (Staphylococcus aureus [28]): > 100 µg/mL; MIC (Staphylococcus aureus [29]): > 100 µg/mL; MIC (Staphylococcus aureus [30]): > 100 µg/mL
CC(C)CC(=O)O[C@@H](c1ccccc1)c1cc(O)c(C(=O)O)c(=O)[nH]1 | 9 | 18 | 5 | 12 | 11 | 18 | 13 | 20 | 10 | 18 | 11 | 19 | 7 | 16 | 9.53 | 25.23 | 47.69 | 77.23 | 82.46 | 9 | zone of inhibition at 500 µg/disc (Staphylococcus aureus [15]): 5 mm; zone of inhibition at 1000 µg/disc (Staphylococcus aureus [16]): 10 mm; zone of inhibition at 500 µg/disc (Staphylococcus aureus [17]): 7 mm; zone of inhibition at 1000 µg/disc (Staphylococcus aureus [18]): 12 mm; zone of inhibition at 500 µg/disc (Staphylococcus aureus [19]): 6 mm; zone of inhibition at 1000 µg/disc (Staphylococcus aureus [20]): 10 mm; MIC (Escherichia coli [21]): 25 µg/mL (≈ 72.4 µM); MIC (Bacillus subtilis [22]): 50 µg/mL (≈ 145 µM); MIC [23]: 100 µg/mL (≈ 290 µM); MIC (Klebsiella pneumoniae [24]): 100 µg/mL (≈ 290 µM); MIC (Listeria monocytogenes [25]): > 100 µg/mL; MIC (Salmonella typhimurium [26]): > 100 µg/mL; MIC (Staphylococcus aureus [27]): > 100 µg/mL; MIC (Staphylococcus aureus [28]): > 100 µg/mL; MIC (Staphylococcus aureus [29]): > 100 µg/mL; MIC (Staphylococcus aureus [30]): > 100 µg/mL
COc1cc([C@@H]2c3cc4c(cc3[C@@H](O[C@@H]3O[C@@H]5CO[C@@H](C)O[C@H]5[C@H](O)[C@H]3O)[C@H]3COC(=O)[C@H]23)OCO4)cc(OC)c1O [ETOPOSIDE] | – | – | – | – | – | – | – | – | – | – | – | – | – | – | 5.54 | 9.12 | 25.91 | 55.33 | 69.48 | 11 | –
